Measured values collected from several papers.
BAZ2B bromodomain: Bromodomain adjacent to zinc finger domain protein 2B, bromodomain (BAZ2B, Homo sapiens, UniProt Q9UIF8)
MARK1: Serine/threonine-protein kinase MARK1 (MARK1, Homo sapiens, UniProt Q9P0L2)
SIRT3: NAD-dependent protein deacetylase sirtuin-3, mitochondrial (SIRT3, Homo sapiens, UniProt Q9NTG7)
PTGS1: Prostaglandin G/H synthase 1 (PTGS1, Ovis aries, UniProt P05979)

`Oc1ccc(-c2nc(-c3ccncc3)c(-c3ccc(F)cc3)[nH]2)cc1` has a ΔTm of 0.17 °C (Transcription initiation factor TFIID subunit 1-like, BD1 (TAF1L, Homo sapiens, UniProt Q8IZX4); thermal stability, DSF; 10 µM).
`Cc1cc2c(cc1N1C(=O)c3cccc4c(Cl)ccc(c34)C1=O)n(C)c(=O)n2C` gave a ΔTm of 0.6 °C (BAZ2B bromodomain; thermal stability, DSF; 10 µM).
The remaining activity of `Cc1nn(CC(F)(F)F)cc1Nc1nccc(NCCCNC(=O)C2CCC2)n1` is reported as 108% (MARK1; enzyme activity, inhibitor, radiometric; 1 µM).
`Cc1cnc(Nc2ccc(OCCN3CCCC3)cc2)nc1Nc1cccc(S(=O)(=O)NC(C)(C)C)c1` has a ΔTm of 0.28 °C (Transcription initiation factor TFIID subunit 1, BD2 (TAF1, Homo sapiens, UniProt P21675); thermal stability, DSF; 10 µM).
`CN(C)C1CCN(CC#Cc2nn(C3CCCC3)c3nc(NCc4ccccc4)ncc23)C1` (stereo not drawn) gave an inhibition of -6% (Ephrin type-A receptor 3 (EPHA3, Homo sapiens, UniProt P29320); enzyme activity, inhibitor, FRET; 0.1 µM).
For `CCCCCC1CC(=O)c2ccccc2O1` (stereo not drawn), the inhibition was 0.8% (SIRT3; enzyme activity, inhibitor, fluorescence; 200 µM).
The inhibition of `CCOCCOCCOCCNC(=S)NCCCC[C@H](NS(C)(=O)=O)C(=O)N[C@@H](C)C(=O)N[C@@H](CCCNC(=N)N)C(N)=O` is reported as 16% (SIRT3; enzyme activity, inhibitor; 100 µM).
`Oc1cccc(Nc2nc(-c3ccc(F)cc3F)cs2)c1` gave an inhibition of 21.2% (D(1A) dopamine receptor (DRD1, Homo sapiens, UniProt P21728); cell-free assay; 10 µM).
With `CCCOc1ccc(OC)c(F)c1C(=O)c1ccc(C(=O)N[C@@H]2CNC[C@H]2NC(=O)c2ccc3[nH]ncc3c2)cc1` the remaining activity was 66% (Serine/threonine-protein kinase MRCK alpha (CDC42BPA, Homo sapiens, UniProt Q5VT25); enzyme activity, inhibitor; 0.1 µM).
For `CCCCCCNC(=O)c1ccccc1SC(C)=O`, the kinact was 0.0103 s⁻¹ (PTGS1; enzyme activity, inhibitor, mass spectrometry).
For `C[S+]([O-])c1ccc(-c2nc(-c3ccncc3)c(-c3ccc(F)cc3)[nH]2)cc1` (stereo not drawn), the ΔTm was 0.21 °C (BAZ2B bromodomain; thermal stability, DSF; 10 µM).
`CCCCC#CCNC(=O)c1ccccc1SC(C)=O` gave a kinact of 0.0367 s⁻¹ (PTGS1; enzyme activity, inhibitor, mass spectrometry).
`CCCCCc1cc(=O)c2cc(Cl)cc(Br)c2o1` has an inhibition of 4.5% (SIRT3; enzyme activity, inhibitor, fluorescence; 200 µM).
With `Cc1ccc(C(=O)Nc2ccc(CN3CCN(C)CC3)c(C(F)(F)F)c2)cc1C#Cc1cnc2cccnn12` the remaining activity was 79% (Mitogen-activated protein kinase kinase kinase 6 (MAP3K6, Homo sapiens, UniProt O95382); enzyme activity, inhibitor; 23.5 nM).
The remaining activity of `Cc1nn(CC(F)(F)F)cc1Nc1ncc(C2CC2)c(NCCCNC(=O)C2CCC2)n1` is reported as 79% (MARK1; enzyme activity, inhibitor, radiometric; 1 µM).
The remaining binding of `NS(=O)(=O)c1ccc(Nc2nc(-c3ccc(F)cc3)c3ccccc3n2)cc1` is reported as 76% (Peregrin (BRPF1, Homo sapiens, UniProt P55201); binding, competition with immobilised ligand; 1 µM).
For `Cc1nn(CC(F)(F)F)cc1Nc1ncc(Br)c(NCCCNC(=O)C2CCC2)n1`, the remaining activity was 21% (Mitogen-activated protein kinase kinase kinase 9 (MAP3K9, Homo sapiens, UniProt P80192); enzyme activity, inhibitor, radiometric; 1 µM).
`Cc1ccc(C(=O)NCc2ccsc2)cc1C#Cc1cn(C(C)C)c2ncnc(N)c12` gave an activity vs control of 91% (Transcription initiation factor TFIID subunit 1-like (TAF1L, Homo sapiens, UniProt Q8IZX4); enzyme activity, inhibitor; 1 µM).
